Experimental data published in ChEMBL document CHEMBL1147202, “Novel selective human melanocortin-3 receptor ligands: use of the 4-amino-1,2,4,5-tetrahydro-2-benzazepin-3-one (Aba) scaffold” (Bioorg Med Chem Lett, 2007).
One block for each compound: values may come before it.

Experiments:
Melanocortin receptor 5 [1] = biological target: T1, Melanocortin receptor 5 (Homo sapiens, UniProt P33032); test: Effect on human MC5R expressed in HEK293 cells assessed as intracellular cAMP accumulation; type: functional, cell-based
In short: (§1)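 Transfected HEK293 cells, grown in MEM with 10% FBS, seeded 48 h before assay (50,000 cells/well). Cells preincubated 1 min at 37 °C in Earle's balanced salt solution with IBMX, then exposed 3 min at 37 °C to peptide at 10−10 to 10−5 M. Reaction stopped with ice-cold Tris/EDTA and boiling for 7 min. cAMP in supernatant measured by [3H]cAMP/PKA competition against a standard curve. EC50 from nonlinear least-squares fit, two experiments in triplicate.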

Melanocortin receptor 5 [2] = biological target: T1, Melanocortin receptor 5; test: Displacement of [125I]NDPalphaMSH from human MC5R expressed in HEK293 cells; type: cell-based
In short: (§2)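 Whole HEK293 cells stably expressing the receptor, seeded 48 h before assay (50,000 cells/well), washed with MEM/25 mM bicarbonate. Cells lysed with NaOH/Triton X-100 and counted by gamma counting. IC50 from nonlinear least-squares fit, two experiments in triplicate.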

Melanocortin receptor 4 [3] = biological target: T2, Melanocortin receptor 4 (Homo sapiens, UniProt P32245); test: Effect on human MC4R expressed in HEK293 cells assessed as intracellular cAMP accumulation; type: functional, cell-based; in short: as §1
Melanocortin receptor 3 [4] = biological target: T3, Melanocortin receptor 3 (Homo sapiens, UniProt P41968); test: Displacement of [125I]NDPalphaMSH from human MC3R expressed in HEK293 cells; type: cell-based; in short: as §2
[5] = biological target: T4, Melanocyte-stimulating hormone receptor (Homo sapiens, UniProt Q01726); test: Effect on human MC1R expressed in HEK293 cells assessed as intracellular cAMP accumulation; type: functional, cell-based; in short: as §1
Target sequence in this assay (Q01726 whole entry): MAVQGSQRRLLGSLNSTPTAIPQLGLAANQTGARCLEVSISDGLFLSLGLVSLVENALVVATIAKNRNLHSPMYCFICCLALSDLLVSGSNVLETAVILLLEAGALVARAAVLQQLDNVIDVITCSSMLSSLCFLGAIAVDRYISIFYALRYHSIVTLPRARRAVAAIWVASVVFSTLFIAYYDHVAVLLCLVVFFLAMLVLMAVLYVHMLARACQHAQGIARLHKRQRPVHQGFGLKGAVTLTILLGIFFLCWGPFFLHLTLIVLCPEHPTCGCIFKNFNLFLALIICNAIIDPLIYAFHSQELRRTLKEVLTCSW

[6] = biological target: T4, Melanocyte-stimulating hormone receptor; test: Displacement of [125I]NDPalphaMSH from human MC1R expressed in HEK293 cells; type: cell-based; in short: as §2
Target sequence in this assay (Q01726 whole entry): as above

Melanocortin receptor 4 [7] = biological target: T2, Melanocortin receptor 4; test: Displacement of [125I]NDPalphaMSH from human MC4R expressed in HEK293 cells; type: cell-based; in short: as §2
Melanocortin receptor 3 [8] = biological target: T3, Melanocortin receptor 3; test: Effect on human MC3R expressed in HEK293 cells assessed as intracellular cAMP accumulation; type: functional, cell-based; in short: as §1
Melanocortin receptor 5 [9] = biological target: T1, Melanocortin receptor 5; test: Maximum effect on human MC5R expressed in HEK293 cells assessed as intracellular cAMP accumulation at 0.0001 to 10 uM; type: functional, cell-based; in short: as §1
Melanocortin receptor 3 [10] = biological target: T3, Melanocortin receptor 3; test: Maximum effect on human MC3R expressed in HEK293 cells assessed as intracellular cAMP accumulation at 0.0001 to 10 uM; type: functional, cell-based; in short: as §1
Melanocortin receptor 4 [11] = biological target: T2, Melanocortin receptor 4; test: Maximum effect on human MC4R expressed in HEK293 cells assessed as intracellular cAMP accumulation at 0.0001 to 10 uM; type: functional, cell-based; in short: as §1
[12] = biological target: T4, Melanocyte-stimulating hormone receptor; test: Maximum effect on human MC1R expressed in HEK293 cells assessed as intracellular cAMP accumulation at 0.0001 to 10 uM; type: functional, cell-based; in short: as §1
Target sequence in this assay (Q01726 whole entry, looked up): as the sequence (Q01726 whole entry) above

T2 sequence (P32245 whole entry): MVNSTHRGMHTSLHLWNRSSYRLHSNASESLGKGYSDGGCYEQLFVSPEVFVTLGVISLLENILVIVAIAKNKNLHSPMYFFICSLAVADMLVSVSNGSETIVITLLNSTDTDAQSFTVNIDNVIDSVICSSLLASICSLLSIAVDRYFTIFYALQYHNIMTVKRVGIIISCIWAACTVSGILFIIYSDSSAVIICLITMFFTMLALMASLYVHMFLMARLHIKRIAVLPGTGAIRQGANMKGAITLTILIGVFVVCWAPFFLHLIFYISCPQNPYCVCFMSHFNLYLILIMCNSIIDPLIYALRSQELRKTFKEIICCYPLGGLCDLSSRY
T1 sequence (P33032 whole entry): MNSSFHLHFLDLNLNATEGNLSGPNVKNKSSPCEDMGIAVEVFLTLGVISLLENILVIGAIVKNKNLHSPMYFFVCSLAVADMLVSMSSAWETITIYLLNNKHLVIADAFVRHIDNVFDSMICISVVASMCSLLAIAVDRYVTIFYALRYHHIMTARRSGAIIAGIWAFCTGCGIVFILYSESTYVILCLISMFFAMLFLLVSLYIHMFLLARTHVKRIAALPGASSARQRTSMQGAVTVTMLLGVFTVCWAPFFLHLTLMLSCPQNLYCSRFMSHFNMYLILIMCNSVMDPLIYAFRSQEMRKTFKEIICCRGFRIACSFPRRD
T3 sequence (P41968 whole entry): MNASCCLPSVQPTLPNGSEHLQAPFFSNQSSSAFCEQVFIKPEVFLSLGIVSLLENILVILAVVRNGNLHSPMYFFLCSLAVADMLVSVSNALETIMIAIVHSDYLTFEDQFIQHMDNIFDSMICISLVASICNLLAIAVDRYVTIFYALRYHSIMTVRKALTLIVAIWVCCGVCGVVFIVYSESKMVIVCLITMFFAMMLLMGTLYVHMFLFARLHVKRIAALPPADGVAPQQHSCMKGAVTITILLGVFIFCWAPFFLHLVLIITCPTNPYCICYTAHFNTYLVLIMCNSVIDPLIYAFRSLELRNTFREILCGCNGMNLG

Structure (SMILES): CCCC[C@H](N)C(=O)N[C@H]1CC(=O)NCCCC[C@@H](C(N)=O)NC(=O)[C@H](Cc2c[nH]c3ccccc23)NC(=O)[C@H](CCCN=C(N)N)NC(=O)[C@@H](Cc2ccc(Cl)cc2)N2Cc3ccccc3CC(NC1=O)C2=O (stereo not given in full)
- EC50 (Melanocortin receptor 5 [1]): 180 nM
- IC50 (Melanocortin receptor 5 [2]): 123 nM
- EC50 (Melanocortin receptor 4 [3]): 3200 nM
- IC50 (Melanocortin receptor 3 [4]): 29 nM
- EC50 [5]: 900 nM
- IC50 [6]: > 1000 nM
- IC50 (Melanocortin receptor 4 [7]): 2000 nM
- EC50 (Melanocortin receptor 3 [8]): > 1000 nM

Structure (SMILES): CCCC[C@H](N)C(=O)N[C@H]1CC(=O)NCCCC[C@@H](C(N)=O)NC(=O)[C@H](Cc2c[nH]c3ccccc23)NC(=O)[C@H](CCCNC(=N)N)NC(=O)[C@@H](Cc2ccc(Cl)cc2)N2Cc3ccccc3CC(NC1=O)C2=O (stereo not given in full)
- Activity (Melanocortin receptor 5 [9]): 45%
- Activity (Melanocortin receptor 3 [10]): 55%
- Activity (Melanocortin receptor 4 [11]): 33%
- Activity [12]: 60%

Structure (SMILES): CCCC[C@H](N)C(=O)N[C@H]1CC(=O)NCCCC[C@@H](C(N)=O)NC(=O)[C@H](Cc2c[nH]c3ccccc23)NC(=O)[C@H](CCCNC(=N)N)NC(=O)[C@@H](Cc2ccc3ccccc3c2)NC(=O)[C@H](Cc2cnc[nH]2)NC1=O
- Activity [12]: 100%

Now from value to compound:

- Activity (Melanocortin receptor 5 [9]): 0%
- Activity (Melanocortin receptor 3 [10]): 0%
- Activity (Melanocortin receptor 4 [11]): 0%
- Activity [12]: 0%
Structure (SMILES): CCCC[C@@H](NC(C)=O)C(=O)N[C@@H](CC(=O)O)C(=O)NC1Cc2ccccc2CN([C@@H](Cc2ccccc2)C(=O)N[C@@H](CCCNC(=N)N)C(=O)N[C@@H](Cc2c[nH]c3ccccc23)C(=O)N[C@@H](CCCCN)C(N)=O)C1=O (stereo not given in full)

- EC50 (Melanocortin receptor 5 [1]; hek293): > 10000 nM
- IC50 (Melanocortin receptor 5 [2]; hek293): > 10000 nM
- EC50 (Melanocortin receptor 4 [3]; hek293): > 10000 nM
- IC50 (Melanocortin receptor 3 [4]; hek293): > 10000 nM
- EC50 ([5]; hek293): > 10000 nM
- IC50 ([6]; hek293): > 10000 nM
- IC50 (Melanocortin receptor 4 [7]; hek293): > 10000 nM
- EC50 (Melanocortin receptor 3 [8]; hek293): > 10000 nM
Structure (SMILES): CCCC[C@H](NC(C)=O)C(=O)N[C@@H](CC(=O)O)C(=O)N[C@H]1Cc2ccccc2CN([C@H](Cc2ccccc2)C(=O)N[C@@H](CCCN=C(N)N)C(=O)N[C@@H](Cc2c[nH]c3ccccc23)C(=O)N[C@@H](CCCCN)C(N)=O)C1=O
